Source: ChEMBL document CHEMBL2086296, “Synthesis of novel quinoline-2-one based chalcones of potential anti-tumor activity” (Eur J Med Chem, 2012)

Key:
[1] = system: EKVX; assay: Cytotoxicity against human EKVX cells after 24 hrs by SRB assay; assay type: functional
Method in brief: (§1)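 NCI 60-line screen. Cells in RPMI 1640 with 5% FBS and 2 mM L-glutamine, seeded at 5,000–40,000 cells/well by doubling time, then incubated 24 h at 37 °C, 5% CO2 before dosing. Time-zero plates fixed with TCA at drug addition. DMSO stocks diluted in medium with gentamicin to five concentrations, […]. Protein read by SRB staining. GI50, TGI and LC50 derived relative to control and time-zero.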

[2] = system: NCI-H226; assay: (§2) Cytotoxicity against human NCI-H226 cells after 24 hrs by SRB assay; assay type: functional; details: NCI-H226, 24 h; method in brief: as §1
[3] = system: NCI-H23; assay: Cytotoxicity against human NCI-H23 cells after 24 hrs by SRB assay; assay type: functional; details: NCI-H23, 24 h; method in brief: as §1
[4] = system: NCI-H460; assay: Cytotoxicity against human NCI-H460 cells after 24 hrs by SRB assay; assay type: functional; details: NCI-H460, 24 h; method in brief: as §1
[5] = system: NCI-H522; assay: Cytotoxicity against human NCI-H522 cells after 24 hrs by SRB assay; assay type: functional; details: NCI-H522, 24 h; method in brief: as §1
[6] = system: HT-29; assay: Cytotoxicity against human HT-29 cells after 24 hrs by SRB assay; assay type: functional; details: HT-29, 24 h; method in brief: as §1
[7] = system: SF-268; assay: Cytotoxicity against human SF268 cells after 24 hrs by SRB assay; assay type: functional; details: SF-268, 24 h; method in brief: as §1
[8] = system: M14; assay: (§3) Cytotoxicity against human M14 cells after 24 hrs by SRB assay; assay type: functional; details: M14, 24 h; method in brief: as §1
[9] = system: SN12C; assay: Cytotoxicity against human SN12C cells after 24 hrs by SRB assay; assay type: functional; method in brief: as §1
[10] = system: 786-0; assay: Cytotoxicity against human 786-0 cells after 24 hrs by SRB assay; assay type: functional; details: 786-0, 24 h; method in brief: as §1
[11] = system: DU-145; assay: (§4) Cytotoxicity against human DU145 cells after 24 hrs by SRB assay; assay type: functional; details: DU-145, 24 h; method in brief: as §1
[12] = system: MCF7; assay: Cytotoxicity against human MCF7 cells after 24 hrs by SRB assay; assay type: functional; details: MCF7, 24 h; method in brief: as §1
[13] = system: MDA-MB-231; assay: Cytotoxicity against human MDA-MB-231 cells after 24 hrs by SRB assay; assay type: functional; details: MDA-MB-231, 24 h; method in brief: as §1
[14] = system: T47D; assay: Cytotoxicity against human T47D cells after 24 hrs by SRB assay; assay type: functional
Method in brief: (§5)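 NCI 60-cell screen. Cells are grown in RPMI 1640 with 5% FBS and 2 mM L-glutamine and seeded at 5,000–40,000 cells/well according to doubling time. They are preincubated 24 h at 37 °C in 5% CO2, and Tz plates are TCA-fixed at drug addition. Drug stock is in DMSO, diluted in medium with gentamicin, and tested at five concentrations (100, 10, 1.0, 0.1, […]). Protein is read by SRB staining. GI50, TGI and LC50 are derived relative to time-zero and control wells.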

[15] = system: HL-60; assay: (§6) Cytotoxicity against human HL60 cells after 24 hrs by SRB assay; assay type: cell-based; details: hl-60, 24 h
Method in brief: (§7)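 NCI 60-cell screen. Cells grown in RPMI 1640 with 5% FBS and 2 mM L-glutamine, seeded at 5,000–40,000 cells/well, preincubated 24 h at 37 °C in 5% CO2. Drug stock in DMSO, diluted in medium with gentamicin; five final concentrations, 100, 10, 1.0, 0.1 and […]. Time-zero plates were TCA-fixed. Protein read by SRB staining; GI50, TGI and LC50 taken relative to time-zero.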

[16] = system: NCI-H226; assay: as §2; assay type: cell-based; details: nci-h226, 24 h; method in brief: as §7
[17] = system: COLO 205; assay: Cytotoxicity against human COLO205 cells after 24 hrs by SRB assay; assay type: cell-based; details: colo 205, 24 h; method in brief: as §7
[18] = system: HL-60; assay: as §6; assay type: functional; details: HL-60, 24 h; method in brief: as §1
[19] = system: SK-MEL-5; assay: Cytotoxicity against human SK-MEL-5 cells after 24 hrs by SRB assay; assay type: cell-based; details: sk-mel-5, 24 h; method in brief: as §7
[20] = system: UACC-62; assay: Cytotoxicity against human UACC62 cells after 24 hrs by SRB assay; assay type: cell-based; details: uacc-62, 24 h
Method in brief: (§8)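 NCI 60-cell-line screen: cells grown in RPMI 1640 with 5% FBS and 2 mM L-glutamine, seeded at 5,000–40,000 cells/well by doubling time, and preincubated 24 h at 37 °C in 5% CO2. Time-zero plates were TCA-fixed. DMSO stocks were diluted in medium with gentamicin to five concentrations (100, 10, 1.0, 0.1, […]). Protein was read by SRB, and GI50, TGI and LC50 were derived against time-zero.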

[21] = system: SK-MEL-2; assay: Cytotoxicity against human SK-MEL-2 cells after 24 hrs by SRB assay; assay type: cell-based; details: sk-mel-2, 24 h; method in brief: as §7
[22] = system: M14; assay: as §3; assay type: cell-based; details: m14, 24 h; method in brief: as §7
[23] = system: SK-MEL-28; assay: Cytotoxicity against human SK-MEL-28 cells after 24 hrs by SRB assay; assay type: cell-based; details: sk-mel-28, 24 h; method in brief: as §7
[24] = system: OVCAR-4; assay: Cytotoxicity against human OVCAR4 cells after 24 hrs by SRB assay; assay type: cell-based; details: ovcar-4, 24 h; method in brief: as §7
[25] = system: SK-OV-3; assay: Cytotoxicity against human SKOV3 cells after 24 hrs by SRB assay; assay type: cell-based; details: sk-ov-3, 24 h; method in brief: as §8
[26] = system: ACHN; assay: Cytotoxicity against human ACHN cells after 24 hrs by SRB assay; assay type: cell-based; method in brief: as §7
[27] = system: RXF 393; assay: Cytotoxicity against human RXF393 cells after 24 hrs by SRB assay; assay type: cell-based; details: rxf 393, 24 h; method in brief: as §7
[28] = system: DU-145; assay: as §4; assay type: cell-based; details: du-145, 24 h; method in brief: as §7
[29] = system: NCI-H322M; assay: (§9) Cytotoxicity against human NCI-H322M cells after 24 hrs by SRB assay; assay type: functional; method in brief: as §1
[30] = system: SNB-75; assay: Cytotoxicity against human SNB75 cells after 24 hrs by SRB assay; assay type: functional; details: SNB-75, 24 h; method in brief: as §5
[31] = system: Malme-3M; assay: (§10) Cytotoxicity against human MALME-3M cells after 24 hrs by SRB assay; assay type: functional; method in brief: as §1
[32] = system: IGROV-1; assay: (§11) Cytotoxicity against human IGROV1 cells after 24 hrs by SRB assay; assay type: functional; details: IGROV-1, 24 h; method in brief: as §1
[33] = system: UO-31; assay: (§12) Cytotoxicity against human UO31 cells after 24 hrs by SRB assay; assay type: functional; details: UO-31, 24 h; method in brief: as §5
[34] = system: NCI-H322M; assay: as §9; assay type: cell-based; method in brief: as §7
[35] = system: Malme-3M; assay: as §10; assay type: cell-based; method in brief: as §7
[36] = system: IGROV-1; assay: as §11; assay type: cell-based; details: igrov-1, 24 h; method in brief: as §7
[37] = system: UO-31; assay: as §12; assay type: cell-based; details: uo-31, 24 h; method in brief: as §8
[38] = system: A498; assay: Cytotoxicity against human A498 cells after 24 hrs by SRB assay; assay type: cell-based; details: a498, 24 h; method in brief: as §7
[39] = system: PC-3; assay: Cytotoxicity against human PC3 cells after 24 hrs by SRB assay; assay type: cell-based; details: pc-3, 24 h; method in brief: as §7

O=C(/C=C/c1cc2ccccc2[nH]c1=O)/C=C/c1cc2ccccc2[nH]c1=O
GI50 [1]: 2.61 µM
TGI [1]: > 100 µM
GI50 [2]: 2.77 µM
TGI [2]: 8.01 µM
GI50 [3]: 2.42 µM
TGI [3]: 87.7 µM
GI50 [4]: 4.63 µM
TGI [4]: > 100 µM
GI50 [5]: 2.52 µM
GI50 [6]: 0.483 µM
TGI [6]: 1.78 µM
GI50 [7]: 3.75 µM
TGI [7]: > 100 µM
GI50 [8]: 0.393 µM
GI50 [9]: 2.66 µM
TGI [9]: > 100 µM
GI50 [10]: 2.75 µM
TGI [10]: 6.82 µM
GI50 [11]: 4.18 µM
TGI [11]: > 100 µM
GI50 [12]: 0.327 µM
TGI [12]: > 100 µM
GI50 [13]: 3.49 µM
TGI [13]: > 100 µM
GI50 [14]: 3.27 µM
TGI [14]: > 100 µM
LC50 [15]: > 100 µM
LC50 [16]: > 100 µM
LC50 [17]: > 100 µM
GI50 [18]: 3.38 µM
TGI [18]: > 100 µM
LC50 [19]: > 100 µM
LC50 [20]: > 100 µM
LC50 [21]: > 100 µM
LC50 [22]: > 100 µM
LC50 [23]: > 100 µM
LC50 [24]: > 100 µM
LC50 [25]: > 100 µM
LC50 [26]: > 100 µM
LC50 [27]: 7.73 µM
LC50 [28]: > 100 µM

O=C(/C=C/c1cc2ccccc2[nH]c1=O)c1ccc(O)cc1
GI50 [1]: 13.4 µM
TGI [1]: 27.2 µM
GI50 [2]: 3.29 µM
TGI [2]: 10.9 µM
GI50 [3]: 3.18 µM
TGI [3]: 20 µM
GI50 [4]: 2.39 µM
TGI [4]: 6.87 µM
GI50 [5]: 1.7 µM
TGI [5]: 3.29 µM
GI50 [29]: 3.98 µM
TGI [29]: 16.8 µM
GI50 [6]: 3.61 µM
TGI [6]: 12.1 µM
GI50 [7]: 3.76 µM
TGI [7]: 23.3 µM
GI50 [30]: 9.3 µM
TGI [30]: 23 µM
GI50 [31]: 10.4 µM
TGI [31]: 33.6 µM
GI50 [8]: 2.6 µM
TGI [8]: 6.57 µM
GI50 [32]: 4.35 µM
TGI [32]: 45.1 µM
GI50 [9]: 3.48 µM
TGI [9]: 16 µM
GI50 [33]: 4.38 µM
TGI [33]: 26.6 µM
GI50 [11]: 4.02 µM
TGI [11]: 14.3 µM
GI50 [12]: 3.49 µM
TGI [12]: 16.8 µM
GI50 [13]: 2.31 µM
TGI [13]: 15 µM
GI50 [14]: 4.19 µM
TGI [14]: 20.4 µM
LC50 [15]: > 100 µM
LC50 [16]: 34.5 µM
LC50 [34]: 55.5 µM
LC50 [17]: 76.8 µM
LC50 [35]: > 100 µM
GI50 [18]: 2.66 µM
TGI [18]: 6.86 µM
LC50 [19]: 37.3 µM
LC50 [20]: 39.6 µM
LC50 [21]: 48.3 µM
LC50 [22]: > 100 µM
LC50 [23]: 66.3 µM
LC50 [36]: > 100 µM
LC50 [26]: 34 µM
LC50 [27]: 6.33 µM
LC50 [37]: > 100 µM
LC50 [28]: 38 µM
LC50 [38]: 47.8 µM
LC50 [39]: > 100 µM
